Measurements as given in ChEMBL document CHEMBL3286131, “Design, synthesis and systematic evaluation of cytotoxic 3-heteroarylisoquinolinamines as topoisomerases inhibitors” (Eur J Med Chem, 2014).
Several values for one entry are separate records, joined by “and”; a condition that tells them apart may be missing. Equal values may be shown once.

Legend:
[1] = Cytotoxicity against human MCF10A cells after 2 days; type: cell-based, MCF-10A
Summary of the method: (§1)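 Cells seeded at 2-4 × 10^4 per well in medium with 10% FBS and incubated overnight at 37 °C, 5% CO2. Graded compound concentrations added on day 2. CCK-8 reagent added on day 4 for a further 4 h, absorbance read at 450 nm. IC50 from a four-parameter logistic fit; mean ± S.D. of three experiments run in triplicate.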

HeLa [2] = test: Cell cycle arrest in human HeLa cells assessed as accumulation at G2/M phase phase at 25 uM after 24 hrs using […] by flow cytometry analysis relative to control; type: functional
Summary of the method: (§2)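 HeLa cells exposed to graded compound concentrations for 24 h, harvested by centrifugation, PBS-washed twice, fixed overnight on ice in 70% ethanol. Stained with 10 μg/mL propidium iodide plus 0.5 mg/mL RNase and 0.1% Triton X-100 in PBS, 30 min at 37 °C in the dark. Flow cytometry gates: sub-G0/G1, G0/G1, S, G2/M.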

HeLa [3] = test: Cell cycle arrest in human HeLa cells assessed as accumulation at G0/G1 phase phase at 10 uM after 24 hrs using ethidium bromide staining by flow cytometry analysis relative to control; type: functional; conditions: in the assay text read “propidium iodide staining” for “ethidium bromide staining”; summary of the method: as §2
HeLa [4] = test: Cell cycle arrest in human HeLa cells assessed as accumulation at sub-G0/G1 phase at 25 uM after 24 hrs using […] by flow cytometry analysis relative to control; type: functional; summary of the method: as §2
HeLa [5] = test: Cell cycle arrest in human HeLa cells assessed as accumulation at G0/G1 phase phase at 50 uM after 24 hrs using […] by flow cytometry analysis relative to control; type: functional; summary of the method: as §2
T47D = test: Cytotoxicity against human T47D cells after 2 days; type: functional, cell-based; summary of the method: as §1
HeLa [6] = test: Cell cycle arrest in human HeLa cells assessed as accumulation at G0/G1 phase phase at 25 uM after 24 hrs using […] by flow cytometry analysis relative to control; type: functional; summary of the method: as §2
[7] = biological target: T1, DNA topoisomerase 1 (Homo sapiens) (UniProt P11387); test: Inhibition of recombinant human DNA topoisomerase-1-mediated relaxation of supercoiled DNA pBR322 at 20 uM after 7 hrs using ethidium bromide staining by agarose gel electrophoresis analysis
T1 sequence (whole entry): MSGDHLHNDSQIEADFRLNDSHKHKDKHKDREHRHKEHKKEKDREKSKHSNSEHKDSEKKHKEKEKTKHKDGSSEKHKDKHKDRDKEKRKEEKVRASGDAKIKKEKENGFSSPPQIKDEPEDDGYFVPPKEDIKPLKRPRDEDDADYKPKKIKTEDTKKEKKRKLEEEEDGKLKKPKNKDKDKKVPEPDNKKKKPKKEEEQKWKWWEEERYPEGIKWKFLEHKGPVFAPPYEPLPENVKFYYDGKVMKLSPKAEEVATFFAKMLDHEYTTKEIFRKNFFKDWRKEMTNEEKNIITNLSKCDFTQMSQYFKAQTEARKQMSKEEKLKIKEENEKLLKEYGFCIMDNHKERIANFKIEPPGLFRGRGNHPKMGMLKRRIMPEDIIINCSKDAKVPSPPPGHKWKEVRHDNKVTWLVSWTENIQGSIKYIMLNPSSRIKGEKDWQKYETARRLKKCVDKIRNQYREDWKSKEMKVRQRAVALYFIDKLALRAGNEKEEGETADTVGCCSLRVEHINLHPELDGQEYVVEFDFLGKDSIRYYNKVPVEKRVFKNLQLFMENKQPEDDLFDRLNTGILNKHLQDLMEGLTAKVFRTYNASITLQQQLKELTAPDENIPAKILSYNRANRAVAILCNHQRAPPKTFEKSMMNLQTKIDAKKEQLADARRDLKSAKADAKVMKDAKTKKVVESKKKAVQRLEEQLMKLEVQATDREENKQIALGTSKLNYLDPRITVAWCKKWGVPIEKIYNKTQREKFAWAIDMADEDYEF
Summary of the method: (§3)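 pBR322 (100 ng) incubated with recombinant human topo I (0.4 units) ± compound for 30 min at 37 °C. Buffer: 10 mM Tris-HCl pH 7.9, 150 mM NaCl, 0.1% BSA, 1 mM spermidine, 5% glycerol. Quenched with sarcosyl stop solution. 1% agarose gel run at 15 V for 7 h in TAE, ethidium bromide stain, supercoiled DNA quantified under UV.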

HeLa [8] = test: Cell cycle arrest in human HeLa cells assessed as accumulation at S phase phase at 5 uM after 24 hrs using ethidium bromide staining by flow cytometry analysis relative to control; type: functional; conditions: in the assay text read “propidium iodide staining” for “ethidium bromide staining”; summary of the method: as §2
HeLa [9] = test: Cell cycle arrest in human HeLa cells assessed as accumulation at sub-G0/G1 phase at 10 uM after 24 hrs using ethidium bromide staining by flow cytometry analysis relative to control; type: functional; conditions: in the assay text read “propidium iodide staining” for “ethidium bromide staining”; summary of the method: as §2
HeLa [10] = test: Cell cycle arrest in human HeLa cells assessed as accumulation at G2/M phase phase at 50 uM after 24 hrs using […] by flow cytometry analysis relative to control; type: functional; summary of the method: as §2
[11] = biological target: T1, DNA topoisomerase 1 (Homo sapiens); test: Inhibition of recombinant human DNA topoisomerase-1-mediated relaxation of supercoiled DNA pBR322 at 100 uM after 7 hrs using ethidium bromide staining by agarose gel electrophoresis analysis; summary of the method: as §3
HeLa [12] = test: Cell cycle arrest in human HeLa cells assessed as accumulation at G2/M phase phase at 5 uM after 24 hrs using ethidium bromide staining by flow cytometry analysis relative to control; type: functional; conditions: in the assay text read “propidium iodide staining” for “ethidium bromide staining”; summary of the method: as §2
DU-145 = test: Cytotoxicity against human DU145 cells after 2 days; type: functional, cell-based; summary of the method: as §1
HeLa [13] = test: Cell cycle arrest in human HeLa cells assessed as accumulation at G2/M phase phase at 10 uM after 24 hrs using ethidium bromide staining by flow cytometry analysis relative to control; type: functional; conditions: in the assay text read “propidium iodide staining” for “ethidium bromide staining”; summary of the method: as §2
HeLa [14] = test: Cell cycle arrest in human HeLa cells assessed as accumulation at S phase phase at 50 uM after 24 hrs using […] by flow cytometry analysis relative to control; type: functional; summary of the method: as §2
[15] = biological target: DNA topoisomerase 2-alpha (Homo sapiens) (UniProt P11388); test: Inhibition of human DNA topoisomerase-2a-mediated relaxation of supercoiled DNA pBR322 at 100 uM after 4 hrs using ethidium bromide staining by agarose gel electrophoresis analysis
Summary of the method: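 Supercoiled pBR322 (200 ng) incubated with human topo IIα (1 unit) ± compound for 30 min at 30 °C. Buffer: 10 mM Tris-HCl pH 7.9, 50 mM NaCl, 50 mM KCl, 5 mM MgCl2, 1 mM EDTA, 1 mM ATP, BSA. Stopped with EDTA. 1% agarose gel run at 25 V for 4 h in TAE, ethidium bromide stain, supercoiled DNA quantified by UV imaging.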

HeLa [16] = test: Cell cycle arrest in human HeLa cells assessed as accumulation at sub-G0/G1 phase at 50 uM after 24 hrs using […] by flow cytometry analysis relative to control; type: functional; summary of the method: as §2
HeLa [17] = test: Cell cycle arrest in human HeLa cells assessed as accumulation at S phase phase at 25 uM after 24 hrs using […] by flow cytometry analysis relative to control; type: functional; summary of the method: as §2
HeLa [18] = test: Cell cycle arrest in human HeLa cells assessed as accumulation at S phase phase at 10 uM after 24 hrs using ethidium bromide staining by flow cytometry analysis relative to control; type: functional; conditions: in the assay text read “propidium iodide staining” for “ethidium bromide staining”; summary of the method: as §2
[19] = Cytotoxicity against human HCT15 cells after 2 days; type: functional, cell-based, HCT-15; summary of the method: as §1
HeLa [20] = test: Cell cycle arrest in human HeLa cells assessed as accumulation at G0/G1 phase phase at 5 uM after 24 hrs using ethidium bromide staining by flow cytometry analysis relative to control; type: functional; conditions: in the assay text read “propidium iodide staining” for “ethidium bromide staining”; summary of the method: as §2

DNA topoisomerase 2-alpha (Homo sapiens), sequence (P11388 whole entry): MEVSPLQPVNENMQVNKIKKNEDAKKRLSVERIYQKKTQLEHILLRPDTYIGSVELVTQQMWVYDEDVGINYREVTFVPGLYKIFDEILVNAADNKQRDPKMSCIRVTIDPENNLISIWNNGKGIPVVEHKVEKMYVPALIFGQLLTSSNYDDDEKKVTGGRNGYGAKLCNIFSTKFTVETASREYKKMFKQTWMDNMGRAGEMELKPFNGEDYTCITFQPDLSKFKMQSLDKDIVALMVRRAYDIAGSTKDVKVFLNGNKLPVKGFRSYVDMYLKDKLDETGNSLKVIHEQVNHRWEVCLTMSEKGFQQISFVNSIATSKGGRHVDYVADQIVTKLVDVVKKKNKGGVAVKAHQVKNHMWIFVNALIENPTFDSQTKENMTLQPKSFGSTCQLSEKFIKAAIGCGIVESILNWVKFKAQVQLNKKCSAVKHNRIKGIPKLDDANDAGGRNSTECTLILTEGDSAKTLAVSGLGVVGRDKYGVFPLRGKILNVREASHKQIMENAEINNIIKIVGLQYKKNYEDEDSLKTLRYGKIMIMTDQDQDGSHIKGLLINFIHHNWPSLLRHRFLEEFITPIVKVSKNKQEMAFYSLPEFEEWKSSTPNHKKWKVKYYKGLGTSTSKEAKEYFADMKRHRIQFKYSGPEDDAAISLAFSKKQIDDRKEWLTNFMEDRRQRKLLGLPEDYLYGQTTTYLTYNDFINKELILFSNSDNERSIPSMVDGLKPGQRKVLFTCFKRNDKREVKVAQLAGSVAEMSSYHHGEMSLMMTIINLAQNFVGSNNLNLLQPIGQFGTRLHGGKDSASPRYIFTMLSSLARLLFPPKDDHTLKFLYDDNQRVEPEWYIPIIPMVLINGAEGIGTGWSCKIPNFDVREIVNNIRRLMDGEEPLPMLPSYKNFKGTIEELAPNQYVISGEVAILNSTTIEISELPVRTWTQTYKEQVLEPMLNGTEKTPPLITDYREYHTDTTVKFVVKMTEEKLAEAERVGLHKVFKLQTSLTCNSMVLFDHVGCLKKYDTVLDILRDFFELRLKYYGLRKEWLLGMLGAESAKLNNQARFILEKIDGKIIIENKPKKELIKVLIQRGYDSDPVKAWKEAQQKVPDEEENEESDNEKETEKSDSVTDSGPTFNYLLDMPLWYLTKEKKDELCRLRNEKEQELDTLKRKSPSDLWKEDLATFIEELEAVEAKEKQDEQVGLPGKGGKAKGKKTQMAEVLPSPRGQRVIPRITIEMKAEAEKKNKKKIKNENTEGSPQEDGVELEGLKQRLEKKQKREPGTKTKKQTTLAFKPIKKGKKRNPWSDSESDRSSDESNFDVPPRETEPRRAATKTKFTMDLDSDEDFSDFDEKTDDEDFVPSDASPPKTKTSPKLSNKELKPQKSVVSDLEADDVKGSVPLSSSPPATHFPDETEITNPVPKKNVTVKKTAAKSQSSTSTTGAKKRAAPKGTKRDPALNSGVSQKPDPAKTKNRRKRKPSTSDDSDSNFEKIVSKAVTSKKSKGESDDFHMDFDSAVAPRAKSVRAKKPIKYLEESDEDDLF

Row | inhibition [7] [%] | inhibition [15] [%] | Compound | Activity (HeLa [2]) [%] | Activity (HeLa [3]) [%] | Activity (HeLa [4]) [%] | Activity (HeLa [5]) [%] | Activity (HeLa [6]) [%] | Activity (HeLa [8]) [%] | Activity (HeLa [9]) [%] | Activity (HeLa [10]) [%] | Activity (HeLa [12]) [%] | IC50 (DU-145; Homo sapiens, DU-145, 48 h) [µM] | Activity (HeLa [13]) [%] | Activity (HeLa [14]) [%] | Activity (HeLa [16]) [%] | Activity (HeLa [17]) [%] | Activity (HeLa [18]) [%] | IC50 ([19]; Homo sapiens, HCT-15, 48 h) [µM] | Activity (HeLa [20]) [%] | IC50 ([1]; mcf-10a) [µM] | also measured
1 | 0 | 22.1 | Cc1ccc2cc(-c3cccs3)nc(N3CCNCC3)c2c1 | 18.81 | 68.71 | 26.67 | 6.92 | 49.19 | 11.32 | 5.76 | 1.35 | 14.91 | 4.15 | 14.5 | 1.26 | 90.48 | 4.72 | 10.13 | 1.29 | 65.59 |  | IC50 ([1]; Homo sapiens, MCF-10A, 48 h): 5.54 µM; IC50 (T47D; Homo sapiens, T47D, 48 h): 1.14 µM; inhibition [11]: 10.7%
2 | 0 | 0 | Cc1ccc2cc(-c3cccs3)nc(N3CCN(C)CC3)c2c1 |  |  |  |  |  |  |  |  |  |  |  |  |  |  |  |  |  |  | inhibition [11]: 29.6% and 35.9%
3 | 6.5 | 0 | CCN1CCN(c2nc(-c3cccs3)cc3ccc(C)cc23)CC1 |  |  |  |  |  |  |  |  |  |  |  |  |  |  |  |  |  |  | 
4 |  |  | CCN1CCN(c2nc(-c3cccs3)cc3cc(C)ccc23)CC1 | 13.75 | 58.48 | 3.17 | 2.37 | 63.92 | 9.77 | 2.63 | 0.22 | 17.4 | 17.2 | 18.01 | 0.47 | 96.49 | 13.57 | 13.41 | 2.41 | 65.61 | 33.9 | IC50 (T47D; t47d): 8.45 µM
5 |  |  | CCN1CCN(c2nc(-c3cccs3)cc3ccccc23)CC1.Cl | 15.75 | 57.14 | 2.67 | 31.74 | 54.43 | 9.99 | 2.59 | 3.46 | 15.9 | 46.6 | 20 | 6.9 | 54.68 | 18.42 | 12.88 |  | 68.51 | 23.8 | IC50 (T47D; t47d): 8.08 µM; IC50 ([19]; hct-15): 9.29 µM
6 |  |  | Cc1ccc2c(N3CCNCC3)nc(-c3cccs3)cc2c1.Cl | 0.27 | 6.13 | 96.03 | 0.57 | 1.64 | 13.49 | 86.88 | 0 | 12.75 |  | 0.58 | 0.17 | 98.87 | 0.67 | 1.6 | 0.94 | 59.04 | 8.18 | IC50 (T47D; Homo sapiens, T47D, 48 h): 7.57 µM; IC50 (DU-145; du-145): 11.7 µM
7 |  |  | Nc1nc(-c2cccs2)cc2ccccc12 | 47.68 | 21.33 | 18.03 | 5.04 | 11.6 | 9.04 | 17.43 | 59.85 | 28.48 | > 50 | 41.79 | 9.56 | 13.66 | 11.29 | 8.2 |  | 44.93 |  | IC50 ([1]; Homo sapiens, MCF-10A, 48 h): > 50 µM; IC50 (T47D; t47d): 7.93 µM; IC50 ([19]; hct-15): 1.2 µM
